For nine compounds, Activity results are on record in ChEMBL document CHEMBL1149894, “Glycosidic constituents of the tubers of Gymnadenia conopsea” (J Nat Prod, 2008).

Series [1] concerns the target T1, Acetylcholinesterase (Rattus norvegicus) (UniProt P37136).
T1 sequence (whole entry): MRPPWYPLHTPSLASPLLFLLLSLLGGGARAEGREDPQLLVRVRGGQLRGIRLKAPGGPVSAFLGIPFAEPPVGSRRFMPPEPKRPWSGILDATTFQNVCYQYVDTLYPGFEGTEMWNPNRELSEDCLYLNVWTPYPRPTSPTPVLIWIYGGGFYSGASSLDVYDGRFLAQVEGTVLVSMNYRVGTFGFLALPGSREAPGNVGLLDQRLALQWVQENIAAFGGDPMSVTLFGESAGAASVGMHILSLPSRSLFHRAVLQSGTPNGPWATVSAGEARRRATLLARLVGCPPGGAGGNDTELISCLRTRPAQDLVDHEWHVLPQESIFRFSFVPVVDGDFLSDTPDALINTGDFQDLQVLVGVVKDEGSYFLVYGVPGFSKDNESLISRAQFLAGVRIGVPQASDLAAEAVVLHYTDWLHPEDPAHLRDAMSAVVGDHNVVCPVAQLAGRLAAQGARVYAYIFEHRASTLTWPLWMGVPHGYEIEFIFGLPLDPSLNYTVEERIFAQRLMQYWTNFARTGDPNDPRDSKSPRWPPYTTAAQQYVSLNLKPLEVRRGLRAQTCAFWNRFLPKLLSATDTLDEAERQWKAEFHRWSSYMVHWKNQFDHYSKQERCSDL
Description: Inhibition of rat brain AChE at 10 uM by Ellman method. A digest of the protocol:
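Source: fresh rat brain homogenised in 9 volumes of ice-cold PBS, incubated with each test compound separately. Activity measured spectrophotometrically at 25 °C by the Ellman method; test compounds at 10^-5 M; donepezil as positive control; read as percent inhibition.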

Series [2] concerns the target T2, Amine oxidase [flavin-containing] B (Rattus norvegicus, UniProt P19643).
T2 sequence (P19643 whole entry): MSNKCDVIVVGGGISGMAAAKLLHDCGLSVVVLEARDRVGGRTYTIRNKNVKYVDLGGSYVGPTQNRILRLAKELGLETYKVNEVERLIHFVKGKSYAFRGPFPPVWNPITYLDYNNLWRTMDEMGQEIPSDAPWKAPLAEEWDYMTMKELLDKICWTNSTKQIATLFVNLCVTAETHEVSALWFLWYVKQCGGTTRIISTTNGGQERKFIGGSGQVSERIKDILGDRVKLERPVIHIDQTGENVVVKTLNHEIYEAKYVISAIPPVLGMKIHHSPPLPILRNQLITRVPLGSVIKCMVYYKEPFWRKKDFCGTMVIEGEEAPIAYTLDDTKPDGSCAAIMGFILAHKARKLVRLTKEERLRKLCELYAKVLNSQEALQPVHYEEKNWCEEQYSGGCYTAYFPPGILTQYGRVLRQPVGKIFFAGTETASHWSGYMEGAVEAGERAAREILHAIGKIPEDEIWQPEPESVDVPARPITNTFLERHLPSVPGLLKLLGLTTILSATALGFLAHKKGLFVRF
Description: Inhibition of rat brain monoamine oxidase B at 10 uM. The method in brief: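 Fresh rat brain homogenized in 9-fold volume of ice-cold PBS and incubated separately with each compound at 10^-5 M. MAO-B activity was determined by quantifying the oxidation product of benzylamine substrate. Pargyline was the positive control. The value is reported as an inhibition rate.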

The source made the active and inactive calls. The rule behind the calls is not given here.

With `CC(C)C[C@](O[C@@H]1O[C@H](CO)[C@@H](O)[C@H](O)[C@H]1O)(C(=O)OCc1ccc(O[C@@H]2O[C@H](CO)[C@@H](O)[C@H](O)[C@H]2O)cc1)[C@H](O)C(=O)OCc1ccc(O[C@@H]2O[C@H](CO)[C@@H](O)[C@H](O[C@@H]3O[C@H](CO)[C@@H](O)[C@H](O)[C@H]3O)[C@H]2O)cc1`, in series [1], the result was inactive. Further, the Activity entry in series [2] is “Not Active”.
For `CC(C)C[C@](CC(=O)OCc1ccc(O[C@@H]2O[C@H](CO)[C@@H](O)[C@H](O)[C@H]2O)cc1)(O[C@@H]1O[C@H](CO)[C@@H](O)[C@H](O)[C@H]1O)C(=O)O`, in that order: “inactive” and “Not Active”.
Consider `OCc1ccc(O[C@@H]2O[C@H](CO)[C@@H](O[C@@H]3O[C@H](CO)[C@@H](O)[C@H](O)[C@H]3O)[C@H](O)[C@H]2O)cc1`, for which the result in series [1] was inactive. Further, the Activity entry in series [2] is given as “Not Active”.
On the same counts, the results for `CCOCc1ccc(O[C@@H]2O[C@H](CO)[C@@H](O)[C@H](O[C@@H]3O[C@H](CO)[C@@H](O)[C@H](O)[C@H]3O)[C@H]2O)cc1` are “inactive” and “Not Active”.
Take `OCc1ccc(O[C@@H]2O[C@H](CO)[C@@H](O[C@H]3O[C@H](CO)[C@@H](O)[C@H](O)[C@H]3O)[C@H](O)[C@H]2O)cc1`: the result in series [1] was inactive. Besides, in series [2], the Activity result is “Not Active”.
On the same counts, the results for `COC(=O)[C@@H](O)[C@](O)(CC(C)C)C(=O)OCc1ccc(O[C@@H]2O[C@H](CO)[C@@H](O)[C@H](O)[C@H]2O)cc1` are “inactive” and “Not Active”.
For `CC(C)C[C@](O)(C(=O)OCc1ccc(O[C@@H]2O[C@H](CO)[C@@H](O)[C@H](O)[C@H]2O)cc1)[C@H](O)C(=O)OCc1ccc(O[C@@H]2O[C@H](CO[C@@H]3O[C@H](CO)[C@@H](O)[C@H](O)[C@H]3O)[C@@H](O)[C@H](O)[C@H]2O)cc1`, in that order: “inactive” and “Not Active”.
Take `OCc1ccc(O[C@@H]2O[C@H](CO)[C@@H](O)[C@H](O[C@@H]3O[C@H](CO)[C@@H](O)[C@H](O)[C@H]3O)[C@H]2O)cc1`: the result in series [1] was inactive. Also, in series [2], the Activity entry is on record as “Not Active”.
For `CC(C)C[C@](O[C@@H]1O[C@H](CO)[C@@H](O)[C@H](O)[C@H]1O)(C(=O)OCc1ccc(O[C@@H]2O[C@H](CO)[C@@H](O)[C@H](O)[C@H]2O)cc1)C(O)C(=O)OCc1ccc(O[C@@H]2O[C@H](CO)[C@@H](O[C@H]3O[C@H](CO)[C@@H](O)[C@H](O)[C@H]3O)[C@H](O)[C@H]2O)cc1` (stereo partly drawn), in that order: “inactive” and “Not Active”.
